From ChEMBL document CHEMBL2440094, “Thiazolidinone-peptide hybrids as dengue virus protease inhibitors with antiviral activity in cell culture” (J Med Chem, 2013)
The source made the active and inactive calls. The calls are words filed in the database; no cut-off is given here.

Key:
[1] = system: West Nile virus; assay: Inhibition of West Nile virus NS2B-NS3 protease expressed in Escherichia coli BL 21 (DE3) using Abz-Gly-Leu-Lys-Arg-Gly-Gly-3-(NO2)Tyr as substrate at 50 uM after 15 mins
[2] = molecular target: Prothrombin (Homo sapiens) (UniProt P00734); assay: Inhibition of thrombin (unknown origin) using Boc-Val-Pro-Arg-AMC as substrate at 25 uM after 10 mins by continuous fluorimetric assay
In short: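 Thrombin (10 nM) preincubated 15 min with inhibitor (25 μM final) in 50 mM Tris-HCl pH 7.5, 150 mM NaCl, 0.05% Tween 20. Boc-Val-Pro-Arg-AMC then added to 50 μM (Km 16 μM). Fluorescence (ex 355 nm, em 460 nm) followed for 10 min as slope. Triplicate; percent inhibition versus no-inhibitor control.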

[3] = system: Dengue virus; assay: Inhibition of Dengue virus NS2B-NS3 protease expressed in Escherichia coli BL 21 (DE3) using Abz-Nle-Lys-Arg-Arg-Ser-3-(NO2)Tyr as substrate at 50 uM after 15 mins
[4] = system: dengue virus type 2; assay: Antiviral activity against Dengue virus 2 infected in human Huh-7 cells assessed as inhibition of viral replication after 48 hrs by luciferase reporter gene assay; assay type: functional, organism-based; conditions: Huh-7, 48 h
In short: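 Huh-7 cells seeded 5000/well, incubated overnight at 37 °C, then given compound (1.56–50 μM final, 2-fold series in DMEM with 10% FCS). Dengue 2 renilla luciferase reporter virus (MOI 10) added 4 h later. After 48 h at 37 °C, cells lysed and renilla luminescence read with coelenterazine. At least four wells per concentration, expressed relative to DMSO control. EC50 by nonlinear regression.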

[5] = system: Huh-7; assay: Cytotoxicity against human HuH7 cells at <50 uM after 48 hrs by firefly reporter assay; assay type: cell-based; conditions: huh-7, 48 h
In short: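 Uninfected Huh-7 cells stably expressing firefly luciferase, seeded 5000/well and incubated overnight at 37 °C. Compound added at 1.56–50 μM, plus 100, 200 and 400 μM, then incubated as for infected cells (further 48 h after the 4 h point). Firefly luminescence read with 70 μM luciferin and 2 mM ATP. Mean of three wells as percent of DMSO control.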

[6] = Permeability of the compound by PAMPA; assay type: ADME; conditions: read-out: permeability
In short: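 PAMPA with precoated trilayer lipid/oil/lipid membranes, donor wells holding 200 μM compound in PBS pH 7.4 (2% DMSO final), in triplicate. Incubated 5 h at room temperature. Donor and acceptor concentrations determined by UV plate reader or HPLC-UV against calibration curves. Pe and mass retention R calculated.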

CCCC[C@H](NC(=O)[C@H](CCCCN)NC(=O)[C@H](CCCNC(=N)N)NC(=O)c1ccc(/C=C2\SC(=S)N(c3ccc(C)cc3)C2=O)cc1)C(N)=O
inhibition [1]: 50.9%
inhibition [2]: 10.2%
inhibition [3]: 95%

CCCC[C@H](NC(=O)[C@H](CCCCN)NC(=O)[C@H](CCCNC(=N)N)NC(=O)c1ccc(/C=C2\SC(=S)N(CCO)C2=O)cc1)C(N)=O
EC50 [4]: > 50 µM
inhibition [1]: 28.4%
inhibition [2]: 12.9%
inhibition [3]: 90.3%

CCCC[C@H](NC(=O)[C@H](CCCCN)NC(=O)[C@H](CCCNC(=N)N)NC(=O)c1ccc(/C=C2\SC(=S)N(c3ccc(F)cc3)C2=O)cc1)C(N)=O
inhibition [1]: 35.5%
inhibition [2]: 6.5%
inhibition [3]: 89.7%

CCCC[C@H](NC(=O)[C@H](CCCCN)NC(=O)[C@H](CCCNC(=N)N)NC(=O)c1ccc(/C=C2\SC(=S)NC2=O)cc1)C(N)=O
Activity [5]: Non-toxic
EC50 [4]: > 50 µM
inhibition [1]: 48.7%
inhibition [2]: 13.9%
inhibition [3]: 87.1%

CCCC[C@H](NC(=O)[C@H](CCCCN)NC(=O)[C@H](CCCNC(=N)N)NC(=O)c1ccc(/C=C2\SC(=S)N(c3ccccc3)C2=O)cc1)C(N)=O
inhibition [1]: 37.8%
inhibition [2]: 14.2%
inhibition [3]: 90%

CCCC[C@H](NC(=O)[C@H](CCCCN)NC(=O)[C@H](CCCNC(=N)N)NC(=O)CC1SC(=S)N(Cc2ccc(OC)cc2)C1=O)C(N)=O (some centres undefined)
EC50 [4]: 30.3 µM
inhibition [1]: inactive
inhibition [2]: 76.8%
inhibition [3]: 23%

CCCC[C@H](NC(=O)[C@H](CCCCN)NC(=O)[C@H](CCCNC(=N)N)NC(=O)c1ccc(/C=C2\NC(=S)N(c3ccccc3)C2=O)cc1)C(N)=O
inhibition [1]: 44.1%
inhibition [2]: 18%
inhibition [3]: 85.2%

CCCC[C@H](NC(=O)[C@H](CCCCN)NC(=O)[C@H](CCCNC(=N)N)NC(=O)c1ccc(/C=C2\SC(=O)N(C(C)C)C2=O)cc1)C(N)=O
inhibition [1]: 30.9%
inhibition [2]: 10.6%
inhibition [3]: 95.8%

C=CCN1C(=O)S/C(=C\c2ccc(C(=O)N[C@@H](CCCNC(=N)N)C(=O)N[C@@H](CCCCN)C(=O)N[C@@H](CCCC)C(N)=O)cc2)C1=O
inhibition [1]: 33.2%
inhibition [2]: 12.5%
inhibition [3]: 93.2%

CCCC[C@H](NC(=O)[C@H](CCCCN)NC(=O)[C@H](CCCNC(=N)N)NC(=O)c1ccc(/C=C2\SC(=S)N(CC)C2=O)cc1)C(N)=O
inhibition [1]: 45.4%
inhibition [2]: 13.6%
inhibition [3]: 93.4%

CCCC[C@H](NC(=O)[C@H](CCCNC(=N)N)NC(=O)[C@H](CCCCN)NC(=O)c1ccc(/C=C2\SC(=O)N(Cc3ccccc3)C2=O)cc1)C(N)=O
inhibition [1]: 60.9%
inhibition [2]: 10.2%
inhibition [3]: 72.1%

CCCC[C@H](NC(=O)[C@H](CCCCN)NC(=O)[C@H](CCCNC(=N)N)NC(=O)CN1C(=O)/C(=C/c2ccc(OC)c(OC)c2)SC1=S)C(N)=O
inhibition [1]: 30.2%
inhibition [2]: 13.8%
inhibition [3]: 46.5%

CCCC[C@H](NC(=O)[C@H](CCCCN)NC(=O)[C@H](CCCNC(=N)N)NC(=O)c1cccc(/C=C2\SC(=S)NC2=O)c1)C(N)=O
EC50 [4]: > 50 µM
inhibition [1]: 34.6%
inhibition [2]: 17.6%
inhibition [3]: 75.2%

CCCC[C@H](NC(=O)[C@H](CCCCN)NC(=O)[C@H](CCCCN)NC(=O)c1ccc(/C=C2\SC(=O)N(Cc3ccccc3)C2=O)cc1)C(N)=O
inhibition [1]: 36.9%
inhibition [2]: 16.7%
inhibition [3]: 83%

CCCC[C@H](NC(=O)[C@H](CCCCN)NC(=O)[C@H](CCCNC(=N)N)NC(=O)c1ccc(/C=C2\SC(=S)N(c3ccc(OC)cc3)C2=O)cc1)C(N)=O
EC50 [4]: 42.5 µM
inhibition [1]: 42.9%
inhibition [2]: 8.5%
Papp [6]: 0.59 ×10⁻⁶ cm/s
inhibition [3]: 92.5%

CCCC[C@H](NC(=O)[C@H](CCCNC(=N)N)NC(=O)[C@H](CCCNC(=N)N)NC(=O)c1ccc(/C=C2\SC(=O)N(Cc3ccccc3)C2=O)cc1)C(N)=O
inhibition [1]: 74%
inhibition [2]: 13.7%
inhibition [3]: 92.7%

CCCC[C@H](NC(=O)c1ccc(/C=C2\SC(=O)N(Cc3ccccc3)C2=O)cc1)C(=O)N[C@@H](CCCCN)C(=O)N[C@@H](CCCNC(=N)N)C(N)=O
inhibition [1]: 60.3%
inhibition [2]: 6.3%
inhibition [3]: 66.8%

CCCC[C@H](NC(=O)[C@H](CCCCN)NC(=O)[C@H](CCCNC(=N)N)NC(=O)c1ccc(/C=C2\SC(=O)N(C)C2=O)cc1)C(N)=O
Activity [5]: Non-toxic
inhibition [1]: 38.1%
inhibition [2]: 9.2%
inhibition [3]: 91.1%

O=C(O)c1ccc(/C=C2\SC(=O)N(Cc3ccccc3)C2=O)cc1
inhibition [1]: 22.1%
inhibition [2]: 12.2%
inhibition [3]: 30.7%

CCCC[C@@H](NC(=O)[C@@H](CCCCN)NC(=O)[C@@H](CCCNC(=N)N)NC(=O)c1ccc(/C=C2\SC(=O)N(Cc3ccccc3)C2=O)cc1)C(N)=O
inhibition [1]: 47.5%
inhibition [2]: 11.1%
Papp [6]: 0.29 ×10⁻⁶ cm/s
inhibition [3]: 73.9%

CCCC[C@H](NC(=O)[C@H](CCCCN)NC(=O)[C@H](CCCNC(=N)N)NC(=O)c1ccc(/C=C2\SC(=S)N(c3ccc(Cl)cc3)C2=O)cc1)C(N)=O
EC50 [4]: 35.7 µM
inhibition [1]: 53.6%
inhibition [2]: 11.1%
Papp [6]: 1.02 ×10⁻⁶ cm/s
inhibition [3]: 96.7%

CCCC[C@H](NC(=O)[C@H](CCCCN)NC(=O)[C@H](CCCNC(=N)N)NC(=O)c1ccc(/C=C2\NC(=S)N(Cc3ccccc3)C2=O)cc1)C(N)=O
inhibition [1]: 29.2%
inhibition [2]: 11.4%
inhibition [3]: 83.5%

CCCC[C@H](NC(=O)[C@H](CCCCN)NC(=O)[C@H](CCCNC(=N)N)NC(=O)[C@H](Cc1ccccc1)N1C(=O)/C(=C/c2ccc(OC)c(OC)c2)SC1=S)C(N)=O
EC50 [4]: > 50 µM
inhibition [1]: 25%
inhibition [2]: 18.9%
inhibition [3]: 60.8%

CCCC[C@H](NC(=O)[C@H](CCCCN)NC(=O)[C@H](CCCNC(=N)N)NC(=O)c1ccc(/C=C2\SC(=S)N(C(C)C)C2=O)cc1)C(N)=O
inhibition [1]: 63.7%
inhibition [2]: 12%
inhibition [3]: 94.4%

CCCC[C@H](NC(=O)[C@H](CCCCN)NC(=O)[C@H](CCCNC(=N)N)NC(=O)c1ccc(/C=C2\SC(=O)N(CCC)C2=O)cc1)C(N)=O
inhibition [1]: 33.6%
inhibition [2]: inactive
inhibition [3]: 94.5%

CCCC[C@H](NC(=O)[C@H](CCCCN)NC(=O)[C@H](CCCNC(=N)N)NC(=O)c1ccc(/C=C2\SC(=S)N(CCC)C2=O)cc1)C(N)=O
inhibition [1]: 52.7%
inhibition [2]: 11%
inhibition [3]: 94.2%

N=C(N)NCCC[C@H](NC(=O)c1ccc(/C=C2\SC(=O)N(Cc3ccccc3)C2=O)cc1)C(N)=O
inhibition [1]: 16.9%
inhibition [2]: 13.2%
inhibition [3]: 32.4%

CCCC[C@H](NC(=O)[C@H](CCCCN)NC(=O)[C@H](CCCNC(=N)N)NC(=O)c1ccc(/C=C2\SC(=O)N(c3ccc(C)cc3)C2=O)cc1)C(N)=O
inhibition [1]: 42.4%
inhibition [2]: 13.8%
Papp [6]: 0.66 ×10⁻⁶ cm/s
inhibition [3]: 93.8%

CCCC[C@H](NC(=O)[C@H](CCCCN)NC(=O)[C@H](CCCNC(=N)N)NC(=O)c1ccc(/C=C2\SC(=S)N(CC3CCCO3)C2=O)cc1)C(N)=O (some centres undefined)
inhibition [1]: 53.4%
inhibition [2]: 13.3%
inhibition [3]: 93.3%

CCCC[C@H](NC(=O)[C@H](CCCCN)NC(=O)[C@H](CCCNC(=N)N)NC(=O)c1ccc(/C=C2\SC(=O)N(CCO)C2=O)cc1)C(N)=O
EC50 [4]: > 50 µM
inhibition [1]: 26.5%
inhibition [2]: 11.8%
inhibition [3]: 95.9%

CCCC[C@H](NC(=O)[C@H](CCCCN)NC(=O)[C@H](CCCNC(=N)N)NC(=O)c1ccc(/C=C2\SC(=S)N(C3CC3)C2=O)cc1)C(N)=O
inhibition [1]: 46.4%
inhibition [2]: 6.3%
inhibition [3]: 94.6%

CCCC[C@H](NC(=O)[C@H](CCCCN)NC(=O)[C@H](CCCNC(=N)N)NC(=O)c1ccc(/C=C2\SC(=S)N(CCOC(C)=O)C2=O)cc1)C(N)=O
inhibition [1]: 22.4%
inhibition [2]: 22.8%
inhibition [3]: 89.3%

CCCC[C@H](NC(=O)[C@H](CCCC)NC(=O)[C@H](CCCNC(=N)N)NC(=O)c1ccc(/C=C2\SC(=O)N(Cc3ccccc3)C2=O)cc1)C(N)=O
inhibition [1]: 88.3%
inhibition [2]: 8.3%
inhibition [3]: 81.4%

CCCC[C@H](NC(=O)[C@H](CCCCN)NC(=O)[C@H](CCCNC(=N)N)NC(=O)c1cccc(/C=C2\SC(=O)N(C3CCCC3)C2=O)c1)C(N)=O
EC50 [4]: 53.8 µM
inhibition [1]: 52.9%
inhibition [2]: 13%
Papp [6]: 1.9 ×10⁻⁶ cm/s
inhibition [3]: 92.4%

N=C(N)NCCC[C@H](NC(=O)c1ccc(/C=C2\SC(=O)N(Cc3ccccc3)C2=O)cc1)C(=O)N[C@@H](CCCCN)C(N)=O
inhibition [1]: 76.2%
inhibition [2]: inactive
inhibition [3]: 83.1%

CCCC[C@H](NC(=O)[C@H](CCCCN)NC(=O)[C@H](CCCNC(=N)N)NC(=O)c1ccc(/C=C2\SC(=O)N(CC)C2=O)cc1)C(N)=O
inhibition [1]: 48.5%
inhibition [2]: 19%
inhibition [3]: 96.5%
